Test results from ChEMBL document CHEMBL2176867, “Design, synthesis, and biological evaluation of novel deguelin-based heat shock protein 90 (HSP90) inhibitors targeting proliferation and angiogenesis” (J Med Chem, 2012).
pIC50: −log10 of the molar value. Activity calls are given as the source filed them. The calls are words filed in the database; no cut-off is given here.

Tests used:
Danio rerio [1] = species on record: Danio rerio; assay: Toxicity in transgenic zebrafish embryos assessed as effect on viability at 50 nM to 1.25 uM after 74 hrs; type: organism-based; settings: in vivo, 0.05 µM
How it was run: (§1)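 Zebrafish embryos exposed from 24 hpf to 50 nM–1.25 μM in Danieau's solution (pigmentation blocked with 1-phenyl-2-thiourea at 12 hpf); solution washed out at 48 hpf, then scored for viability and gross morphological abnormalities.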

[2] = biological target: Heat shock protein HSP 90-beta (Homo sapiens) (UniProt P08238); assay: Inhibition of HSP90 in human H1299 cells assessed as reduction of HIF1alpha level treated for 72 hrs followed by incubated for 12 hrs under hypoxia condition by Western blot analysis; type: cell-based
Chain of Heat shock protein HSP 90-beta (Homo sapiens) (P08238 whole entry): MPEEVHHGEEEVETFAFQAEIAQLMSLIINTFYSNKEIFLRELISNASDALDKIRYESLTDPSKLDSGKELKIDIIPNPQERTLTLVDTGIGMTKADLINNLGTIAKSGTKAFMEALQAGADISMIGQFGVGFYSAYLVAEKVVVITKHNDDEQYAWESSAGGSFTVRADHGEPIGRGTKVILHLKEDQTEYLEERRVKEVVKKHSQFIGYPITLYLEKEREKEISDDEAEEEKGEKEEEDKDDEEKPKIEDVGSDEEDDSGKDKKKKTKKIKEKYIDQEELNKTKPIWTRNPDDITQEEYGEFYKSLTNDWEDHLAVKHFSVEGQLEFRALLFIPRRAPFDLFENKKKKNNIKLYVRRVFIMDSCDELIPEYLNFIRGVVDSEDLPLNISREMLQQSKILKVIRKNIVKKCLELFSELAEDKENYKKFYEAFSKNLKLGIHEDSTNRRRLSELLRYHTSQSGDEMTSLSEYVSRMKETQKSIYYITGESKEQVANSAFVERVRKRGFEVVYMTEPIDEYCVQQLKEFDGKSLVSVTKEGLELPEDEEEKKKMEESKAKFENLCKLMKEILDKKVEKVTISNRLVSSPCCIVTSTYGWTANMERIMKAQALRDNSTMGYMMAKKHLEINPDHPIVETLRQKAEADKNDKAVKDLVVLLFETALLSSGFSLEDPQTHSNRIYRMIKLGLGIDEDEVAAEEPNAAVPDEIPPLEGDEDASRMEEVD
How it was run: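 H1299 cells left untreated or exposed to test agents at each concentration for 72 h, then held under hypoxia (1% O₂) for 12 h; lysates immunoblotted with monoclonal anti-HIF-1α antibody.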

Danio rerio [3] = species on record: Danio rerio; assay: Antiangiogenic activity in transgenic zebrafish assessed as depletion of subintestinal veins at 50 nM to 1250 nM after 72 hrs; type: functional, organism-based
How it was run: (§2)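 Tg(fli:EGFP)^y1 embryos, treated with 1-phenyl-2-thiourea at 12 hpf to block pigmentation, placed in Danieau's solution ± test agents (50, 250, 1250 nM) at 24 hpf; solution washed out at 48 hpf; subintestinal vessels imaged in 72 hpf larvae against DMSO control.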

Danio rerio [4] = species on record: Danio rerio; assay: Toxicity in transgenic zebrafish embryos assessed as effect on growth at 50 nM to 1.25 uM after 74 hrs; type: organism-based; settings: in vivo, 0.05 µM; how it was run: as §1
Danio rerio [5] = species on record: Danio rerio; assay: Toxicity in transgenic zebrafish embryos assessed as developmental deffect at 10 uM after 24 hrs; type: organism-based; settings: in vivo
[6] = biological target: Heat shock protein HSP 90-beta (Homo sapiens) (UniProt P08238); assay: Inhibition of HSP90 binding to HIF1alpha in human H1299 cells at 12.5 uM after 30 mins by immunoprecipitation and immunoblotting analysis; type: cell-based; settings: 1.25 uM, in the assay text read “1.25 uM” for “12.5 uM”
How it was run: (§3)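 Cell-free format: lysates of H1299 cells pretreated with 100 μM CoCl₂ for 5 h, incubated with compound at 1.25 μM, with or without 20 mM ATP, 30 min at 37 °C. HIF-1α immunoprecipitated (antibody overnight, 4 °C; protein G-agarose 2 h, 4 °C), resolved on 6% SDS-PAGE, blotted for HSP90.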

[7] = Cytotoxicity against human H1299 cells after 3 days by MTS assay; type: functional, cell-based; settings: NCI-H1299, 72 h
How it was run: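 H1299 NSCLC cells seeded at 5 × 10³ cells/well, treated next day with graded concentrations (0.1% DMSO as dilution control); proliferation read by MTS after 3 days; at least three replicate wells; IC50 taken as mean of triplicate experiments.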

Danio rerio [8] = species on record: Danio rerio; assay: Antiangiogenic activity in transgenic zebrafish embryos
[9] = biological target: Heat shock protein HSP 90-beta (Homo sapiens) (UniProt P08238); assay: Inhibition of HSP90 binding to HIF1alpha in human H1299 cells at 12.5 uM after 30 mins by immunoprecipitation and immunoblotting analysis in presence of ATP; type: cell-based; settings: 1.25 uM, in the assay text read “1.25 uM” for “12.5 uM”; how it was run: as §3
Danio rerio [10] = species on record: Danio rerio; assay: Toxicity in transgenic zebrafish embryos assessed as developmental deffect at 50 nM to 1.25 uM after 24 hrs; type: organism-based; settings: in vivo, 0.05 µM; how it was run: as §1
Danio rerio [11] = species on record: Danio rerio; assay: Antiangiogenic activity in transgenic zebrafish at 0.05 to 1.25 uM up to 72 hrs; type: functional, organism-based; how it was run: as §2
Danio rerio [12] = species on record: Danio rerio; assay: Antiangiogenic activity in transgenic zebrafish assessed as depletion of subintestinal veins after 72 hrs; type: functional, organism-based; how it was run: as §2
Danio rerio [13] = species on record: Danio rerio; assay: Toxicity in transgenic zebrafish embryos assessed as effect on viability after 24 hrs; type: organism-based; settings: in vivo
How it was run: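 Tg(fli:EGFP)y1 zebrafish embryos, with pigment suppressed by 1-phenyl-2-thiourea from 12 hpf, were placed at 24 hpf in Danieau's solution with or without compound (50 nM to 1.25 μM). The solution was washed out at 48 hpf, and embryos were examined for viability and gross morphological abnormalities, with DMSO as the control.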

Danio rerio [14] = species on record: Danio rerio; assay: Antiangiogenic activity in transgenic zebrafish at 50 nM up to 72 hrs; type: functional, organism-based; how it was run: as §2
Danio rerio [15] = species on record: Danio rerio; assay: Toxicity in transgenic zebrafish embryos assessed as developmental deffect at 50 nM to 10 uM after 24 hrs; type: organism-based; settings: in vivo, 0.05 µM
How it was run: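 Tg(fli:EGFP)y1 zebrafish embryos were exposed dose-dependently from 50% epiboly (5.3 hpf) across 50 nM to 10 μM, then scored for developmental defects. Pigmentation was blocked with 1-phenyl-2-thiourea at 12 hpf, and compounds were given in Danieau's solution, with DMSO as the negative control.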

| Compound | pIC50 [7] | further results |
| --- | --- | --- |
| COc1ccc([C@H](C)C(=O)c2ccc3c(c2OC)C=CC(C)(C)O3)cc1OC | 6.31 | Activity (Danio rerio [1]): Non-toxic; inhibition [2]: Active; Activity (Danio rerio [3]): Active; Activity (Danio rerio [4]): Non-toxic; Activity (Danio rerio [5]): Toxic; inhibition [6]: Active; Activity (Danio rerio [8]): Dose-dependent effect; inhibition [9]: inactive; Activity (Danio rerio [10]): Non-toxic |
| CCCO[C@@H]1c2ccc3c(c2O[C@@H]2COc4cc(OC)c(OC)cc4[C@H]12)C=CC(C)(C)O3 | 4.98 | – |
| COc1cc2c(cc1OC)[C@@H]1[C@H](OCc3ccccc3)c3ccc4c(c3O[C@@H]1CO2)C=CC(C)(C)O4 | < 3.30 | – |
| COc1ccc(C(C)(C)C(=O)c2ccc3c(c2OC)C=CC(C)(C)O3)cc1OC | 5.49 | – |
| COc1cc2c(cc1OC)[C@@H]1C(=O)c3ccc(OC(C)=O)c(CC=C(C)C)c3O[C@@H]1CO2 | < 3.30 | – |
| COc1cc2c(cc1OC)[C@@H]1[C@H](OC(N)=O)c3ccc4c(c3O[C@@H]1CO2)C=CC(C)(C)O4 | 6.96 | inhibition [2]: Active; Activity (Danio rerio [11]): inactive |
| C=CCOc1ccc2c(c1CC=C(C)C)O[C@@H]1COc3cc(OC)c(OC)cc3[C@@H]1C2=O | < 3.30 | – |
| COc1cc2c(cc1OC)[C@@H]1Cc3ccc4c(c3O[C@@H]1CO2)C=CC(C)(C)O4 | 5.38 | – |
| COc1cc2c(cc1OC)[C@@H]1C(=O)c3ccc4c(c3O[C@@H]1CO2)C(O)C(O)C(C)(C)O4 (some centres undefined) | < 3.30 | – |
| COc1cc2c(cc1OC)-c1c(oc3c4c(ccc3c1=O)OC(C)(C)C=C4)CO2 [DEHYDRODEGUELIN] | < 3.30 | – |
| COc1ccc(CC(=O)c2ccc3c(c2)C=CC(C)(C)O3)cc1OC | 6.00 | – |
| COc1ccc(C2(C(=O)c3ccc4c(c3OC)C=CC(C)(C)O4)CC2)cc1OC | 3.99 | – |
| CCO[C@@H]1c2ccc3c(c2O[C@@H]2COc4cc(OC)c(OC)cc4[C@H]12)C=CC(C)(C)O3 | 5.01 | – |
| COc1cc2c(cc1OC)[C@@H]1C(=O)c3ccc(OCc4ccccc4)c(CC=C(C)C)c3O[C@@H]1CO2 | < 3.30 | – |
| COc1cc2c(cc1O)OC[C@H]1Oc3c(ccc4c3C=CC(C)(C)O4)C(=O)[C@@H]21 | 6.06 | – |
| COc1cc2c(cc1OC)[C@@H]1[C@H](OC)c3ccc4c(c3O[C@@H]1CO2)C=CC(C)(C)O4 | 5.39 | – |
| COc1cc2c(cc1OC)[C@@H]1/C(=N/O)c3ccc4c(c3O[C@@H]1CO2)C=CC(C)(C)O4 | 6.52 | – |

| Compound | pIC50 [7] | further results |
| --- | --- | --- |
| COc1cc2c(cc1OC)[C@@H]1[C@H](OC(C)=O)c3ccc4c(c3O[C@@H]1CO2)C=CC(C)(C)O4 | 6.17 | – |
| COc1ccc(CC(=O)c2ccc3c(c2OC)C=CC(C)(C)O3)cc1OC | 6.85 | Activity (Danio rerio [12]): Dose-dependent effect; Activity (Danio rerio [1]): Non-toxic; inhibition [2]: Active; Activity (Danio rerio [4]): Non-toxic; Activity (Danio rerio [5]): Toxic; inhibition [6]: Active; Activity (Danio rerio [8]): Dose-dependent effect; inhibition [9]: inactive; Activity (Danio rerio [10]): Non-toxic |
| COc1ccc(C2COc3c(ccc4c3C=CC(C)(C)O4)C2=O)cc1OC (racemic) | 5.35 | – |
| COc1cc2c(cc1O)[C@@H]1C(=O)c3ccc4c(c3O[C@@H]1CO2)C=CC(C)(C)O4 | 6.01 | – |
| COc1cc2c(cc1OC)C1=Cc3ccc4c(c3O[C@@H]1CO2)C=CC(C)(C)O4 | < 3.30 | – |
| COc1cc2c(cc1OC)[C@@H]1/C(=N/OCc3ccccc3)c3ccc4c(c3O[C@@H]1CO2)C=CC(C)(C)O4 | < 3.30 | – |
| COc1cc2c(cc1OC)[C@@H]1C(=O)c3ccc(O)c(CC=C(C)C)c3O[C@@H]1CO2 [ROTENONIC ACID] | 5.01 | – |
| CO/N=C1\c2ccc3c(c2O[C@@H]2COc4cc(OC)c(OC)cc4[C@H]12)C=CC(C)(C)O3 | 5.37 | – |
| CC1(C)C=Cc2c(ccc3c2O[C@@H]2COc4cc(O)c(O)cc4[C@@H]2C3=O)O1 | 5.00 | – |
| COc1ccc(C(C)C(=O)c2ccc3c(c2OC)C=CC(C)(C)O3)cc1OC (racemic) | 6.14 | – |
| COc1cc2c(cc1OC)[C@@H]1[C@H](O)c3ccc4c(c3O[C@@H]1CO2)C=CC(C)(C)O4 | 8.00 | inhibition [2]: Active; Activity (Danio rerio [11]): inactive |
| COc1cc2c(cc1OC)[C@@H]1C(=O)c3ccc(OC)c(CC=C(C)C)c3O[C@@H]1CO2 [ROTENONIC ACID, METHYL ETHER] | 5.28 | – |
| COc1cc2c(cc1OC)C(C(=O)c1ccc3c(c1)C=CC(C)(C)O3)CCO2 (racemic) | 5.42 | – |
| COc1cc2c(cc1OC)[C@@H]1C(=O)c3ccc4c(c3O[C@@H]1CO2)C=CC(C)(C)O4 [DEGUELIN] | 6.96 | Activity (Danio rerio [13]): Dose-dependent effect; Activity (Danio rerio [14]): inactive; Activity (Danio rerio [15]): Toxic |
| COc1cc2c(cc1OC)[C@@H]1C(=O)c3ccc4c(c3O[C@@H]1CO2)CCC(C)(C)O4 | 6.85 | – |
| COc1ccc([C@@H](C)C(=O)c2ccc3c(c2OC)C=CC(C)(C)O3)cc1OC | 5.89 | Activity (Danio rerio [1]): Non-toxic; inhibition [2]: Active; Activity (Danio rerio [4]): Non-toxic; Activity (Danio rerio [5]): Toxic; Activity (Danio rerio [8]): Dose-dependent effect; Activity (Danio rerio [10]): Non-toxic |
